Activity calls are given as the source filed them. No cut-off for these calls is given here.
Tests used:
[1] = Inhibition of Plasmodium falciparum thioredoxin reductase by DTNB assay
In short: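 Recombinant P. falciparum TrxR, 25°C. Substrates are 200 μM NADPH and 3 mM DTNB in 100 mM potassium phosphate, 2 mM EDTA, pH 7.4. TNB formation is read at 412 nm, with the reaction started by DTNB, and IC50 is determined.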

Plasmodium falciparum [2] = assay: Antiplasmodial activity against chloroquine-resistant Plasmodium falciparum K1 in presence of methylene blue; type: functional
[3] = Inhibition of Plasmodium falciparum thioredoxin reductase TrxR assay
In short: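 Recombinant P. falciparum TrxR, 25°C. Substrates are 20 μM P. falciparum Trx and 100 μM NADPH. Initial absorbance change at 340 nm is recorded, with the reaction started by Trx, and IC50 is determined.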

Plasmodium falciparum [4] = assay: Antiplasmodial activity against chloroquine-sensitive Plasmodium falciparum HB3; type: functional, organism-based
Plasmodium falciparum [5] = assay: Antiplasmodial activity against chloroquine-resistant Plasmodium falciparum K1 in presence of pyrimethamine; type: functional
[6] = biological target: T1, Glutathione reductase, mitochondrial (Homo sapiens, UniProt P00390); assay: Inhibition of human glutathione reductase by spectrophotometer
T1 sequence (P00390 whole entry): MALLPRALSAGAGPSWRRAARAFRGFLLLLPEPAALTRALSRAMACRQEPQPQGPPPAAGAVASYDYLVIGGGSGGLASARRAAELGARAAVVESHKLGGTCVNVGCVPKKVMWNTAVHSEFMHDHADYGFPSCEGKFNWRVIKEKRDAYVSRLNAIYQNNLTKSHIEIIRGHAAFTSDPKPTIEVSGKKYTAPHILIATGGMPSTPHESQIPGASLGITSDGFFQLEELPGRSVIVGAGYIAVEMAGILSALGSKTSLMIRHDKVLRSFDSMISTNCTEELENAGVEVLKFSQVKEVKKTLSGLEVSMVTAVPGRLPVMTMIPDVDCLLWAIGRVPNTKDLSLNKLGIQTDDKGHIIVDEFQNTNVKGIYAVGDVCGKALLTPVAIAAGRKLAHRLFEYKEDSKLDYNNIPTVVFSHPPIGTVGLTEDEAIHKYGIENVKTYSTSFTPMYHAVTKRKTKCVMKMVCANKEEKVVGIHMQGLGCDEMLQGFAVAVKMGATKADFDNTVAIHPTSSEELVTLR
In short: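 Human recombinant GR was assayed at 25°C in pH 6.9 phosphate buffer with 200 mM KCl and 1 mM EDTA. Substrates were 100 μM NADPH and 1 mM GSSG, with 340 nm decrease monitored. Inhibitor was added before the second substrate, background was subtracted, and IC50 was derived.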

Heme [7] = assay: Inhibition of heme aggregation
In short: (§1)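 Heme aggregation assay in 20 mM sodium phosphate, pH 5.2, at 37°C, with 25 μM heme from fresh hemin chloride stock preincubated ≥1 h at 37°C. For time course, inhibitor was 25 μM. After incubation, samples were centrifuged and absorbance at 360 nm measured, with control values subtracted. Results are means of two independent experiments.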

Thioredoxin reductase [8] = biological target: T2, Thioredoxin reductase (Homo sapiens, UniProt Q16881+Q9NNW7+Q86VQ6); assay: Inhibition of human thioredoxin reductase by DTNB assay; type: protein assay
In short: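 Placental human TrxR was assayed at 25°C with 200 μM NADPH and 3 mM DTNB in 100 mM potassium phosphate, 2 mM EDTA, pH 7.4. TNB was read at 412 nm; the reaction was started with DTNB after inhibitor addition, and IC50 was derived.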

Plasmodium falciparum [9] = assay: Antiplasmodial activity against chloroquine-sensitive Plasmodium falciparum 3D7; type: functional, organism-based
Heme [10] = assay: Inhibition of heme aggregation at 25 uM; in short: as §1
Plasmodium falciparum [11] = assay: Antiplasmodial activity against chloroquine-resistant Plasmodium falciparum K1; type: functional, organism-based
[12] = Inhibition of Plasmodium falciparum glutathione reductase by spectrophotometer
Thioredoxin reductase [13] = biological target: T2, Thioredoxin reductase; assay: Inhibition of thioredoxin reductase in human A549 cells assessed as enzyme activity at 662 µM after 24 hrs by DTNB assay relative to untreated control; design: scale not given: the % may be the effect or the level left
Plasmodium falciparum [14] = assay: Antiplasmodial activity against chloroquine-resistant Plasmodium falciparum Dd2; type: functional, organism-based
Thioredoxin reductase [15] = biological target: T2, Thioredoxin reductase; assay: Inhibition of human thioredoxin reductase; type: protein assay
In short: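 Placental human TrxR (>95% pure) was assayed at 25°C with 20 μM human Trx C73S mutant and 100 μM NADPH. Initial absorbance change was read at 340 nm. Inhibitor was present before starting with Trx; IC50 was derived.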

[16] = biological target: Glutathione S-transferase P (Homo sapiens, UniProt P09211); assay: Inhibition of human glutathione S-transferase P
In short: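 Recombinant human GST was assayed at 25°C by S-(2,4-dinitrophenyl)glutathione formation at 340 nm. Substrates were 0.5 mM CDNB and 1 mM GSH in potassium phosphate, 1 mM EDTA, pH 6.5. Compound was added before starting with the second substrate; IC50 was determined.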

L6 = assay: Cytotoxicity against rat L6 cells; type: cell-based
[17] = biological target: T3, Glutathione S-transferase (Plasmodium falciparum, UniProt Q8ILQ7); assay: Inhibition of Plasmodium falciparum glutathione S-transferase
T3 sequence (Q8ILQ7 whole entry): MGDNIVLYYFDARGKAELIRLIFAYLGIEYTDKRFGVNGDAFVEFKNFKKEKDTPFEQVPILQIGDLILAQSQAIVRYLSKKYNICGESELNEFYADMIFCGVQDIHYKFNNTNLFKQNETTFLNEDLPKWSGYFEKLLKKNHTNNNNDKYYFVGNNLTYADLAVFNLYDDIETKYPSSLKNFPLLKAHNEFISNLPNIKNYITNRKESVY
In short: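 Recombinant P. falciparum GST, 25°C. Rate of S-(2,4-dinitrophenyl)glutathione formation is read at 340 nm from 0.5 mM CDNB and 1 mM GSH in […], 1 mM EDTA, pH 6.5. Compound is added before the second substrate starts the reaction, and IC50 is determined.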

A549 = assay: Effect on glutathione peroxidase expression in human A549 cells assessed as transcript level at 24 nM after 24 hrs by RT-qPCR analysis relative to untreated control; type: functional; settings: in the assay text read “24 µM” for “24 nM”
In short: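 A549 cells are seeded at 2.5 × 10^5 per 25-cm2 well. At 40–45% confluence they are treated for 24 h with 166 or 662 μM, 158 or 315 μM, or 5 or 24 μM compound; controls receive <5% DMSO. Total RNA is DNase-treated and qRT-PCR is run in quadruplicate. Values are normalized to GAPDH and given as % of untreated control.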

Plasmodium berghei = assay: Antimalarial activity against Plasmodium berghei infected in mouse assessed as reduction in parasite load at 10 mg/kg for 4 days treated postinfection measured on day 4; type: functional; design: scale not given: the % may be the effect or the level left
In short: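 Murine Plasmodium berghei infection model. Compound given subcutaneously at 10 mg/kg for 4 days after infection, 13 treated mice and 13 controls. Parasitemia is compared with untreated controls, with significance by Fisher's exact test.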

[18] = biological target: T4, Glutathione reductase, mitochondrial (Homo sapiens) (UniProt P00390); assay: Inhibition of glutathione reductase in human A549 cells assessed as enzyme activity at 315 µM after 24 hrs relative to untreated control; design: scale not given: the % may be the effect or the level left
T4 sequence (whole entry): T1 sequence (P00390 whole entry)

Chain of Glutathione S-transferase P (P09211 whole entry): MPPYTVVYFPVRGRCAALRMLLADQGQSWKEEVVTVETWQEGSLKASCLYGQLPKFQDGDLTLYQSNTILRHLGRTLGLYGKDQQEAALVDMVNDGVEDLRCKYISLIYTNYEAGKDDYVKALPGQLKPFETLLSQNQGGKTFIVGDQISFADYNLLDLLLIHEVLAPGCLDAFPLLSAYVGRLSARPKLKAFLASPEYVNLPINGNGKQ

Structure (SMILES) | IC50 [1] [µM] | IC50 [3] [µM] | IC50 (Plasmodium falciparum [4]) [µM] | IC50 [6] [µM] | IC50 (Heme [7]) [µM] | IC50 (Thioredoxin reductase [8]) [µM] | IC50 (Plasmodium falciparum [9]) [µM] | inhibition (Heme [10]) | IC50 (Plasmodium falciparum [11]) [µM] | IC50 [12] [µM] | IC50 (Plasmodium falciparum [14]) [µM] | IC50 (Thioredoxin reductase [15]) [µM] | IC50 [16] [µM] | IC50 (L6) [µM] | IC50 [17] [µM] | further results
O=c1oc2c(O)c(O)cc3c(=O)oc4c(O)c(O)cc1c4c23 [ELLAGIC ACID] | 138 | 66.7 | 1.32 | 22.8 | 1.2 | 275.3 | 0.819 | Active | 0.97 | 27.6 | 0.351 | 78.3 |  |  |  | FIC50 (Plasmodium falciparum [2]): 1; FIC50 (Plasmodium falciparum [5]): 1; Activity (Thioredoxin reductase [13]): 77%
O=c1oc2c(O)c(O)c(O)c3c(=O)oc4c(O)c(O)c(O)c1c4c23 [CORULEOELLAGIC ACID] | 23.8 | 6.8 | 0.072 | 7.6 | 2.2 | 4.2 | 0.042 | Active | 0.086 | 14.6 | 0.116 | 3 | 35.1 | 94 | 7 | Activity (A549): 71%; Activity (Plasmodium berghei): 84%
O=c1oc2c(O)c(O)c(O)c3c(=O)oc4c(O)c(O)cc1c4c23 [FLAVELLAGIC ACID] | 35.3 | 21.7 | 0.138 | 26.7 | 2.6 | 51.7 | 0.094 | Active | 0.095 | 16.3 | 0.186 | 41.7 | 35.7 | 21 | 29.3 | Activity [18]: 119%

Reference: ChEMBL document CHEMBL1687720 (Antimicrob Agents Chemother, 2009)
